The source made the active and inactive calls. The rule behind the calls is not given here.
System: LNCaP
Assay: Antimigratory activity in human LNCaP cells assessed as reduction in cell migration at Ki level incubated for 72 hrs by crystal violet staining based confocal microscopy
Format: functional
Settings: not given
In short: (§1)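 Transwell migration, 8.0 μm pore polycarbonate membrane; 10⁵ cells seeded in serum-free medium in upper chamber, complete medium with 10% FBS below. Cells kept in RPMI 1640, 10% FBS. Migration scored after 72 h without or with treatment; migrated cells fixed in 4% paraformaldehyde, crystal violet stained, counted in five random fields; at least three chambers from three experiments.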

SMILES	Activity
CCCn1c(=O)[nH]c2nc(-c3ccc(S(=O)(=O)N4CCN(c5ccc(Cl)cc5)CC4)cc3)[nH]c2c1=O	Active

Target: T1, Adenosine receptor A1 (Homo sapiens) (UniProt P30542)
T1 sequence (whole entry): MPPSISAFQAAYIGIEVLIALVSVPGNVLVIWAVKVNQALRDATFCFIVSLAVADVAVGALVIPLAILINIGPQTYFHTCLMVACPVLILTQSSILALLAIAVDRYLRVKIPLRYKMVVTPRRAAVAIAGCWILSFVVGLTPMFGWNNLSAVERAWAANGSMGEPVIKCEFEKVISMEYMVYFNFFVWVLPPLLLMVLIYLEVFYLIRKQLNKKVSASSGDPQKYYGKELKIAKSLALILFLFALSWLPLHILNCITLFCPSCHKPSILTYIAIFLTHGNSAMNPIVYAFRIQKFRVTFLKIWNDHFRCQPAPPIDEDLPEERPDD
Assay: Displacement of [3H]DPCPX from human adenosine A1 receptor expressed in CHO cell membranes at 1 uM incubated for 60 mins by scintillation counting method
Settings: Cell membrane

SMILES	inhibition
CC1=C(C(=O)OC2CCC2)C(c2ccco2)NC(=O)N1 (racemic)	19%
CC1=C(C(=O)OCC(C)C)C(c2ccsc2)NC(=O)N1 (racemic)	56%
CC1=C(C(=O)OCC2CCC2)C(c2ccsc2)NC(=O)N1 (racemic)	48%
CC1=C(C(=O)OCC2CC2)C(c2cccs2)NC(=O)N1 (racemic)	23%
CC1=C(C(=O)OC(C)C)[C@@H](c2ccco2)NC(=S)N1	8%
CC1=C(C(=O)OCC2CCC2)C(c2ccco2)NC(=O)N1 (racemic)	42%
CC1=C(C(=O)OC2CCCC2)C(c2ccsc2)NC(=O)N1 (racemic)	5%
CC1=C(C(=O)CC(C)C)C(c2ccsc2)NC(=O)N1 (racemic)	37%
CC1=C(C(=O)CC(C)C)C(c2ccco2)NC(=O)N1 (racemic)	16%
CC1=C(C(=O)OCC(C)C)C(c2cccs2)NC(=O)N1 (racemic)	25%
CCCOC(=O)C1=C(C)NC(=O)NC1c1cccs1 (racemic)	43%
CC1=C(C(=O)OCc2ccccc2)C(c2ccco2)NC(=O)N1 (racemic)	36%
COC(=O)C1=C(C)N=C(S)NC1c1ccco1 (racemic)	11%
CC1=C(c2ncc(C)o2)C(c2ccoc2)NC(=O)N1 (racemic)	21%
CC1=C(c2ncc(C)o2)C(c2ccco2)NC(=O)N1 (racemic)	27%
CC1=C(C(=O)OC(C)(C)C)C(c2ccoc2)NC(=S)N1 (racemic)	18%
CC1=C(C(=O)OCC2CCC2)C(c2ccoc2)NC(=O)N1 (racemic)	46%

Target: T2, Adenosine receptor A2b (Homo sapiens, UniProt P29275)
T2 sequence (P29275 whole entry): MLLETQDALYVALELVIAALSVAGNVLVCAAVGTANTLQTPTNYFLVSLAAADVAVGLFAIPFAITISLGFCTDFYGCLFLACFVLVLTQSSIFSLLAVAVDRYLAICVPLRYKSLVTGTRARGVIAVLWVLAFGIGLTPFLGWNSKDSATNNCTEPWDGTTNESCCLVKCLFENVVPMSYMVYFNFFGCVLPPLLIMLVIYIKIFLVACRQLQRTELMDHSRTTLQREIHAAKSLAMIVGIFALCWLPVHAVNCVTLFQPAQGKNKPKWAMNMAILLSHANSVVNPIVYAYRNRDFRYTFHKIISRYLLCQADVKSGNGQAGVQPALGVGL
Assay: Displacement of [3H]DPCPX from human adenosine A2B receptor expressed in HEK293 cell membranes incubated for 30 mins by scintillation counting method
Parameters: species or system Cell membrane
Settings: not given

SMILES	Ki
CC1=C(C(=O)OC2CCC2)C(c2ccco2)NC(=O)N1 (racemic)	95.1 nM
CC1=C(C(=O)OCC(C)C)C(c2ccsc2)NC(=O)N1 (racemic)	1190 nM
CC1=C(C(=O)OCC2CCC2)C(c2ccsc2)NC(=O)N1 (racemic)	1040 nM
CC1=C(C(=O)OCC2CC2)C(c2cccs2)NC(=O)N1 (racemic)	1570 nM
CC1=C(C(=O)OC(C)C)[C@@H](c2ccco2)NC(=S)N1	6.3 nM
CC1=C(C(=O)OCC2CCC2)C(c2ccco2)NC(=O)N1 (racemic)	561 nM
CC1=C(C(=O)OC2CCCC2)C(c2ccsc2)NC(=O)N1 (racemic)	659 nM
CC1=C(C(=O)CC(C)C)C(c2ccsc2)NC(=O)N1 (racemic)	1000 nM
CC1=C(C(=O)CC(C)C)C(c2ccco2)NC(=O)N1 (racemic)	240 nM
CC1=C(C(=O)OCC(C)C)C(c2cccs2)NC(=O)N1 (racemic)	2130 nM
CCCOC(=O)C1=C(C)NC(=O)NC1c1cccs1 (racemic)	1520 nM
CC1=C(C(=O)OCc2ccccc2)C(c2ccco2)NC(=O)N1 (racemic)	887 nM
COC(=O)C1=C(C)N=C(S)NC1c1ccco1 (racemic)	984 nM
CC1=C(c2ncc(C)o2)C(c2ccoc2)NC(=O)N1 (racemic)	801 nM
CC1=C(c2ncc(C)o2)C(c2ccco2)NC(=O)N1 (racemic)	905 nM
CC1=C(C(=O)OC(C)(C)C)C(c2ccoc2)NC(=S)N1 (racemic)	1890 nM
CC1=C(C(=O)OCC2CCC2)C(c2ccoc2)NC(=O)N1 (racemic)	739 nM

Target: Adenosine receptor A2a (Homo sapiens) (UniProt P29274)
Sequence (P29274 whole entry): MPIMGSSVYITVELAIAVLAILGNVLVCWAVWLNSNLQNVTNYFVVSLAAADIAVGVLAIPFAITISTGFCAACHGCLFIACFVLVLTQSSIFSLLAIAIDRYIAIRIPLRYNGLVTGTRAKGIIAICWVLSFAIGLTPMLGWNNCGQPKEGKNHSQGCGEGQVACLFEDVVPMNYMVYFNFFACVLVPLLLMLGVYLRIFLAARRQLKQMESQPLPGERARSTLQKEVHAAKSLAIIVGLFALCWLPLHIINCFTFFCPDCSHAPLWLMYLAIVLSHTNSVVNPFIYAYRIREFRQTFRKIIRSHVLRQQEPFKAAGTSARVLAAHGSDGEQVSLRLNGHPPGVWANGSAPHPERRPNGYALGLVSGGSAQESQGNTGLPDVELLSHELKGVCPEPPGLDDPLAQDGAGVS
Assay: Displacement of [3H]ZM2421385 from adenosine A2A receptor expressed in human HeLa cell membranes at 1 uM incubated for 30 mins by scintillation counting method
Settings: Cell membrane

SMILES	inhibition
CC1=C(C(=O)OC2CCC2)C(c2ccco2)NC(=O)N1 (racemic)	41%
CC1=C(C(=O)OCC(C)C)C(c2ccsc2)NC(=O)N1 (racemic)	37%
CC1=C(C(=O)OCC2CCC2)C(c2ccsc2)NC(=O)N1 (racemic)	32%
CC1=C(C(=O)OCC2CC2)C(c2cccs2)NC(=O)N1 (racemic)	27%
CC1=C(C(=O)OC(C)C)[C@@H](c2ccco2)NC(=S)N1	13%
CC1=C(C(=O)OCC2CCC2)C(c2ccco2)NC(=O)N1 (racemic)	22%
CC1=C(C(=O)OC2CCCC2)C(c2ccsc2)NC(=O)N1 (racemic)	1%
CC1=C(C(=O)CC(C)C)C(c2ccsc2)NC(=O)N1 (racemic)	19%
CC1=C(C(=O)CC(C)C)C(c2ccco2)NC(=O)N1 (racemic)	6%
CC1=C(C(=O)OCC(C)C)C(c2cccs2)NC(=O)N1 (racemic)	12%
CCCOC(=O)C1=C(C)NC(=O)NC1c1cccs1 (racemic)	30%
CC1=C(C(=O)OCc2ccccc2)C(c2ccco2)NC(=O)N1 (racemic)	26%
COC(=O)C1=C(C)N=C(S)NC1c1ccco1 (racemic)	20%
CC1=C(c2ncc(C)o2)C(c2ccoc2)NC(=O)N1 (racemic)	14%
CC1=C(c2ncc(C)o2)C(c2ccco2)NC(=O)N1 (racemic)	23%
CC1=C(C(=O)OC(C)(C)C)C(c2ccoc2)NC(=S)N1 (racemic)	15%
CC1=C(C(=O)OCC2CCC2)C(c2ccoc2)NC(=O)N1 (racemic)	25%

System: DU-145
Assay: Antimigratory activity in human DU-145 cells assessed as reduction in cell migration at Ki level incubated for 72 hrs by crystal violet staining based confocal microscopy
Format: functional
Settings: not given
In short: as §1

SMILES	Activity
CCCn1c(=O)[nH]c2nc(-c3ccc(S(=O)(=O)N4CCN(c5ccc(Cl)cc5)CC4)cc3)[nH]c2c1=O	Active

System: PC-3
Assay: Antimetastatic activity in human PC-3 cells assessed as induction of actin skeleton reorganization at Ki level incubated for 72 hrs by confocal laser scanning microscopy
Format: functional, cell-based
Settings: not given

SMILES	Activity
CCCn1c(=O)[nH]c2nc(-c3ccc(S(=O)(=O)N4CCN(c5ccc(Cl)cc5)CC4)cc3)[nH]c2c1=O	Active

System: PC-3
Assay: Antimigratory activity in human PC-3 cells assessed as reduction in cell migration at Ki level incubated for 72 hrs by crystal violet staining based confocal microscopy
Format: functional
Settings: not given
In short: as §1

SMILES	Activity
CCCn1c(=O)[nH]c2nc(-c3ccc(S(=O)(=O)N4CCN(c5ccc(Cl)cc5)CC4)cc3)[nH]c2c1=O	Active

Target: T3, Adenosine receptor A3 (Homo sapiens) (UniProt P0DMS8)
T3 sequence (whole entry): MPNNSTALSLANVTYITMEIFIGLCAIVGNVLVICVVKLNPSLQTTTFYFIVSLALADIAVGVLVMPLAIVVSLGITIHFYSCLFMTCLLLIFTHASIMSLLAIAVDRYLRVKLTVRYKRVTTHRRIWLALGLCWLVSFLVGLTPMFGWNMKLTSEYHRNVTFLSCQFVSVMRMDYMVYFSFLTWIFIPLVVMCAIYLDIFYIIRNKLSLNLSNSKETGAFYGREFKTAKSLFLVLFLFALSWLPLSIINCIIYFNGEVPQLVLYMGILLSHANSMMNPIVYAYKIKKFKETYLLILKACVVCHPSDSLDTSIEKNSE
Assay: Displacement of [3H]NECA from adenosine A3 receptor expressed in human HeLa cell membranes at 1 uM incubated for 180 mins by scintillation counting method
Settings: Cell membrane
In short: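 hA3AR in HeLa membranes (3 pmol/mg protein) with 10 nM [3H]NECA (KD 8.7 nM); nonspecific binding with 100 μM R-PIA; incubated 180 min at 25 °C, washed, filtered, radioactivity counted.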

SMILES	inhibition
CC1=C(C(=O)OC2CCC2)C(c2ccco2)NC(=O)N1 (racemic)	1%
CC1=C(C(=O)OCC(C)C)C(c2ccsc2)NC(=O)N1 (racemic)	21%
CC1=C(C(=O)OCC2CCC2)C(c2ccsc2)NC(=O)N1 (racemic)	2%
CC1=C(C(=O)OCC2CC2)C(c2cccs2)NC(=O)N1 (racemic)	1%
CC1=C(C(=O)OC(C)C)[C@@H](c2ccco2)NC(=S)N1	1%
CC1=C(C(=O)OCC2CCC2)C(c2ccco2)NC(=O)N1 (racemic)	1%
CC1=C(C(=O)OC2CCCC2)C(c2ccsc2)NC(=O)N1 (racemic)	5%
CC1=C(C(=O)CC(C)C)C(c2ccsc2)NC(=O)N1 (racemic)	14%
CC1=C(C(=O)CC(C)C)C(c2ccco2)NC(=O)N1 (racemic)	31%
CC1=C(C(=O)OCC(C)C)C(c2cccs2)NC(=O)N1 (racemic)	11%
CCCOC(=O)C1=C(C)NC(=O)NC1c1cccs1 (racemic)	32%
CC1=C(C(=O)OCc2ccccc2)C(c2ccco2)NC(=O)N1 (racemic)	3%
COC(=O)C1=C(C)N=C(S)NC1c1ccco1 (racemic)	1%
CC1=C(c2ncc(C)o2)C(c2ccoc2)NC(=O)N1 (racemic)	1%
CC1=C(c2ncc(C)o2)C(c2ccco2)NC(=O)N1 (racemic)	4%
CC1=C(C(=O)OC(C)(C)C)C(c2ccoc2)NC(=S)N1 (racemic)	19%
CC1=C(C(=O)OCC2CCC2)C(c2ccoc2)NC(=O)N1 (racemic)	2%

System: PC-3
Assay: Antimetastatic activity in human PC-3 cells assessed as effect on cell shape at Ki level incubated for 72 hrs by confocal laser scanning microscopy
Format: functional, cell-based
Settings: not given

SMILES	Activity
CCCn1c(=O)[nH]c2nc(-c3ccc(S(=O)(=O)N4CCN(c5ccc(Cl)cc5)CC4)cc3)[nH]c2c1=O	Active

Source: ChEMBL document CHEMBL4765483 (J Med Chem, 2021)
